Columns and labels:
[1] = Drug uptake in endoplasmic reticulum of human A-375 cells at 5.4 uM measured after 12 hrs by ER-tracker based fluorescence imaging analysis; assay type: ADME, subcellular; details: a-375, 12 h
Outline: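 Living A375 cells were incubated with compound for 12 h, co-stained with ER-Tracker, and imaged by fluorescence microscopy. Compound, tracker and merged channels were compared for localisation in the endoplasmic reticulum.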

NIH3T3 = test: Cytotoxicity against mouse NIH3T3 cells assessed as reduction in cell viability measured after 72 hrs by SRB assay; assay type: cell-based; details: NIH3T3, 72 h
Outline: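 Sulforhodamine B assay on human tumour lines A375 (epithelial melanoma), HT29 (colorectal adenocarcinoma), MCF-7 (breast adenocarcinoma), A2780 (ovarian carcinoma) and FaDu (squamous cell carcinoma). Non-malignant NIH 3T3 (mouse fibroblasts) and HEK293 (human embryonic kidney) cells were also tested. EC50 values are given as mean ± standard mean error.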

[2] = Drug uptake in Mitochondria of human A-375 cells at 5.4 uM measured after 12 hrs by Mito-tracker based fluorescence imaging analysis; assay type: ADME; details: a-375, 12 h
A-375 = test: Cytotoxicity against human A-375 cells assessed as reduction in cell viability measured after 72 hrs by SRB assay; assay type: functional, cell-based; details: A-375, 72 h
HEK293 = test: Cytotoxicity against human HEK293 cells assessed as reduction in cell viability measured after 72 hrs by SRB assay; assay type: ADME, cell-based; details: HEK293, 72 h
MCF7 = test: Cytotoxicity against human MCF7 cells assessed as reduction in cell viability measured after 72 hrs by SRB assay; assay type: functional, cell-based; details: MCF7, 72 h
FaDu = test: Cytotoxicity against human FaDu cells assessed as reduction in cell viability measured after 72 hrs by SRB assay; assay type: functional, cell-based
HT-29 = test: Cytotoxicity against human HT-29 cells assessed as reduction in cell viability measured after 72 hrs by SRB assay; assay type: functional, cell-based; details: HT-29, 72 h
A2780 = test: Cytotoxicity against human A2780 cells assessed as reduction in cell viability measured after 72 hrs by SRB assay; assay type: functional, cell-based; details: A2780, 72 h

SMILES | Drug uptake [1] | EC50 (NIH3T3) [µM] | Drug uptake [2] | EC50 (A-375) [µM] | EC50 (HEK293) [µM] | EC50 (MCF7) [µM] | EC50 (FaDu) [µM] | EC50 (HT-29) [µM] | EC50 (A2780) [µM]
C=C(C)[C@@H]1CC[C@]2(C(=O)N3CCN(C(=O)C4=C(C)C=C(C)N5C[N+](CCCCCC)(CCCCCC)N=C45)CC3)CC[C@]3(C)[C@H](CC[C@@H]4[C@@]5(C)CC[C@H](OC(C)=O)C(C)(C)[C@@H]5CC[C@]43C)[C@@H]12.[Cl-] | Active | 6.6 | Not Active | 5.4 | 3 | 4.9 | 6 | 7.5 | 4.6
C=C(C)[C@@H]1CC[C@]2(C(=O)NCCNC(=O)C3=Cc4ccccc4N4C[N+](CC)(CC)N=C34)CC[C@]3(C)C(=CC[C@@H]4[C@@]5(C)CC[C@H](OC(C)=O)C(C)(C)[C@@H]5CC[C@]43C)[C@H]12 | – | 17.4 | – | 18.6 | 13.6 | 17.6 | 12.3 | 26.8 | 18.3

Reference: ChEMBL document CHEMBL4732060, “Cytotoxic triterpenoid-safirinium conjugates target the endoplasmic reticulum” (Eur J Med Chem, 2021)
